Reference: ChEMBL document CHEMBL1799933, “Discovery of a selective allosteric M1 receptor modulator with suitable development properties based on a quinolizidinone carboxylic acid scaffold” (J Med Chem, 2011)
Positions count from the first letter of the chain named. Active and inactive are the calls of the source. The rule behind the calls is not given here.

What was measured:
[1] = Oral bioavailability in rhesus monkey; assay type: ADME, organism-based, Macaca mulatta; details: in vivo
[2] = Passive permeability of the compound at 5 uM; assay type: ADME; details: not told
[3] = tested on: Mus musculus; assay: Antiamnesic activity against scopolamine-induced dementia in B6SJL mouse assessed as increase in freezing behavior at 30 mg/kg, ip after 24 hrs; assay type: functional, organism-based; set-up: dose 30 mg/kg
Method in brief: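 Male B6SJL mice, 10 weeks old and naive (n = 12–16/group), were given compound IP in 5% beta-cyclodextrin and/or scopolamine 0.3 mg/kg in 0.9% saline 30 min before training. Training was 2 tone (3 kHz, 85 dB, 30 s)–footshock (0.5 mA, 1 s) pairings 2 min apart. Freezing in the same chamber was video-scored 24 h later.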

[4] = Clearance in dog at 3 mg/kg, po and 1 mg/kg, iv; assay type: ADME, organism-based, Canis lupus familiaris; details: in vivo
Method in brief: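 Dog PK, n = 2 animals. Given orally at 3 mg/kg and intravenously at 1 mg/kg. Interanimal variability under 20% for all values.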

[5] = Plasma protein binding in rat serum by equilibrium dialysis method; assay type: ADME, cell-free; details: read-out: PPB (converted)
Method in brief: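 Protein binding measured by equilibrium dialysis against rat or human serum.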

[6] = target: T1, Muscarinic acetylcholine receptor M1 (Macaca mulatta) (UniProt P56489); assay: Agonist activity at rhesus monkey muscarinic M1 receptor expressed in CHOK1 cells assessed as potentiation of acetylcholine-induced calcium mobilization preincubated for 4 mins measured after 1 hr by FLIPR assay; assay type: functional, cell-based; details: CHO-K1
T1 sequence (whole entry): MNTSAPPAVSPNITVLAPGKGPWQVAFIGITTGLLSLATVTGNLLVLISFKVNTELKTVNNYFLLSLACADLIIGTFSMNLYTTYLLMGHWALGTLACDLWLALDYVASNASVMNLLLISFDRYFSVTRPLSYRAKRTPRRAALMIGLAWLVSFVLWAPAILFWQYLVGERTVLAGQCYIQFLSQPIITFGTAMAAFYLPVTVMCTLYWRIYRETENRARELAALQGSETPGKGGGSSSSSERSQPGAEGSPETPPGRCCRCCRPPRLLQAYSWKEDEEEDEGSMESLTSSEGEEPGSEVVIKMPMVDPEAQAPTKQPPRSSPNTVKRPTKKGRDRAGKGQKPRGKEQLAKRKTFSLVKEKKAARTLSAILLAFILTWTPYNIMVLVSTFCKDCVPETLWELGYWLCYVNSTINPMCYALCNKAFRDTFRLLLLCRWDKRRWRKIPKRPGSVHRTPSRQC
Method in brief: (§1)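 CHO-NFAT cells expressing the named muscarinic receptor (human M1–M4; rhesus, dog or rat M1 in CHO-K1) were plated at 25,000 cells/well and grown overnight at 37 °C, 6% CO2. Cells were loaded with 1 μM Fluo-4AM for 1 h, washed, and preincubated 4 min with serially diluted compound (final DMSO 0.67%). They were then stimulated 4 min with an EC20 of ACh, and Ca2+ flux was read by FLIPR384.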

[7] = Clearance in rat at 3 mg/kg, po and 1 mg/kg, iv; assay type: ADME, organism-based; details: in vivo
Method in brief: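 Rats (n = 2) dosed orally at 3 mg/kg and IV at 1 mg/kg. Interanimal variability under 20% for all values.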

[8] = target: T2, Muscarinic acetylcholine receptor M4 (Homo sapiens) (UniProt P08173); assay: Agonist activity at human muscarinic M4 receptor expressed in CHONFAT cells assessed as increase in acetylcholine-induced calcium mobilization at 10 uM preincubated for 4 mins measured after 1 hr by FLIPR assay; assay type: functional, cell-based; method in brief: as §1
T2 sequence (whole entry): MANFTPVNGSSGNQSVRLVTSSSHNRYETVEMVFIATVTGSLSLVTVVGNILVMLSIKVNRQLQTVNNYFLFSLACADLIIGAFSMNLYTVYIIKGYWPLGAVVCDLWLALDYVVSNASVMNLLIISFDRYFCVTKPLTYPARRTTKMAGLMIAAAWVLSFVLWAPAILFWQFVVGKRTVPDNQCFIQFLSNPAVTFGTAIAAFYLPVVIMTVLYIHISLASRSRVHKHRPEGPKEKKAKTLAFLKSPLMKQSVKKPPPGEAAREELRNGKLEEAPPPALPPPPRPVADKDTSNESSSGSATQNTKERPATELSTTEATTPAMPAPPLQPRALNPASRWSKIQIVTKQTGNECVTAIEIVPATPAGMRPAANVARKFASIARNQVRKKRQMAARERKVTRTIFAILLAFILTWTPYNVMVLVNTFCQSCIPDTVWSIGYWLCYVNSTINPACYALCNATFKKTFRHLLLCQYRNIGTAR

[9] = target: T3, Muscarinic acetylcholine receptor M1 (Homo sapiens) (UniProt P11229); assay: Agonist activity at human muscarinic M1 receptor expressed in CHONFAT cells assessed as enhancement of acetylcholine-induced calcium mobilization preincubated for 4 mins measured after 1 hr by FLIPR assay; assay type: functional, cell-based; method in brief: as §1
T3 sequence (whole entry): T1 sequence (whole entry) with P265A, D277E

[10] = Metabolic stability in dog NADPH-fortified hepatic microsomes assessed as oxidative metabolism; assay type: ADME, Canis lupus familiaris, Liver
Method in brief: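 Compound incubated with NADPH-fortified hepatic microsomes from rat, dog, monkey or human. Oxidative metabolism monitored.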

N#CC1(c2ccccn2)CCN(Cc2cc(C(=O)O)c(=O)n3ccccc23)CC1 [MSD-M1PAM]
bioavailability [1]: 55%
Papp at 5 µM [2]: 18 ×10⁻⁶ cm/s
Activity [3]: Active
clearance [4]: 7.4 mL/min/kg
fraction unbound [5]: 0.318
IP [6]: 49 nM
clearance [7]: 13.5 mL/min/kg
Activity [8]: inactive
IP [9]: 135 nM
Stability [10]: Stable
